pIC50: −log10 of the molar value. In brackets after ≈: the same amount, converted by molar mass.
Tests used:
Escherichia coli [1] = test: Ratio of […] of Escherichia coli beta-glucuronidase
How it was run: (§1)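 Prodrug at various concentrations incubated with 0.125 µg/mL E. coli β-glucuronidase, pH 7.0, 37 °C, 20 min; stopped with ice-cold MeOH to precipitate protein. Substrate and released 10-hydroxycamptothecin quantified by reversed-phase HPLC with fluorescence detection (ex 397, em 482 nm) against standard calibration curves; Km, Vmax and Vmax/Km derived.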

Escherichia coli [2] = test: Activity of Escherichia coli beta-glucuronidase; how it was run: as §1
[3] = Cytotoxicity against human H298 cells assessed as inhibition of [3H]thymidine in presence of beta-glucuronidase after 48 hrs; assay type: functional, cell-based
How it was run: (§2)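 As the plain [³H]thymidine assay (5 × 10³ cells/well, RPMI/10% serum, 48 h exposure, then 12 h 1 µCi/well pulse, scintillation counting), but β-glucuronidase (5 µg/mL; 1 µg/well) added together with drug. Triplicate wells, 1–3 experiments; IC50 interpolated from log dose–response curves.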

COLO 205 [4] = test: Cytotoxicity against human Colo 205 cells assessed as inhibition of [3H]thymidine in presence of beta-glucuronidase after 48 hrs; assay type: functional, cell-based; how it was run: as §2
Plasma = test: Stability in 95% human plasma; assay type: ADME, cell-free
How it was run: (§3)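 Incubated in 95% human plasma at 37 °C up to 6 h. Aliquots neutralized with 12 mM phosphoric acid, extracted three times with ethyl acetate, dried, redissolved in mobile phase, filtered and analysed by reversed-phase HPLC with fluorescence detection.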

HepG2 [5] = test: Cytotoxicity against human HepG2 cells assessed as inhibition of [3H]thymidine after 48 hrs; assay type: functional, cell-based
How it was run: (§4)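 Exponentially growing cells, 5 × 10³/well in RPMI with 10% bovine serum and penicillin/streptomycin, 37 °C, 5% CO₂, exposed to a range of drug concentrations (DMSO final ≤0.5%; vehicle controls). After 48 h, 12 h [³H]thymidine pulse (1 µCi/well); trypsinized cells counted for radioactivity. Triplicate wells, 1–3 experiments; IC50 interpolated from log dose–response curves.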

[6] = Prodrug hydrolysis by Escherichia coli beta-glucuronidase assessed as release of 10-hydroxycamptothecin at pH 7.0; assay type: ADME; parameters: scale not given: the % may be the effect or the level left; conditions: buffer
How it was run: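 Substrate incubated with E. coli β-glucuronidase (0.1 µg/mL) in pH 7.0 phosphate buffer at 37 °C. Aliquots taken over time; substrate and released 10-hydroxycamptothecin quantified by fluorescence-detected reversed-phase HPLC. Triplicate determinations.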

HT-29 [7] = test: Cytotoxicity against human HT29 cells assessed as inhibition of [3H]thymidine in presence of beta-glucuronidase after 48 hrs; assay type: functional, cell-based; how it was run: as §2
[8] = Cytotoxicity against human H298 cells assessed as inhibition of [3H]thymidine after 48 hrs; assay type: functional, cell-based; how it was run: as §4
HepG2 [9] = test: Cytotoxicity against human HepG2 cells assessed as inhibition of [3H]thymidine in presence of beta-glucuronidase after 48 hrs; assay type: functional, cell-based; how it was run: as §2
HT-29 [10] = test: Cytotoxicity against human HT29 cells assessed as inhibition of [3H]thymidine after 48 hrs; assay type: functional, cell-based; how it was run: as §4
COLO 205 [11] = test: Cytotoxicity against human Colo 205 cells assessed as inhibition of [3H]thymidine after 48 hrs; assay type: functional, cell-based; how it was run: as §4
[12] = Aqueous solubility in phosphate buffer at pH 7.0; assay type: physicochemical
How it was run: (§5)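 Excess solid equilibrated in 100 mM phosphate buffer (pH 4.0 or 7.0) at 25 °C for 24 h. Filtered through 0.2 µm, diluted in mobile phase and quantified by HPLC with fluorescence detection against calibration curves. Single determination.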

[13] = Aqueous solubility in phosphate buffer at pH 4.0; assay type: physicochemical; how it was run: as §5
[14] = Stability in human plasma assessed as degradation after 10 mins; assay type: ADME, cell-free; conditions: read-out: Activity; how it was run: as §3

SMILES: CC[C@@]1(O)C(=O)OCc2c1cc1n(c2=O)Cc2cc3c(NC(=O)OCc4ccc(O[C@@H]5O[C@H](C(=O)O)[C@@H](O)[C@H](O)[C@H]5O)cc4)cccc3nc2-1
- Ratio (Escherichia coli [1]): 0.03 min⁻¹
- Km (Escherichia coli [2]): 30 µM
- Vmax (Escherichia coli [2]): 0.86 µM/min

SMILES: CC[C@@]1(O)C(=O)OCc2c1cc1n(c2=O)Cc2cc3cc(OCc4ccc(O[C@@H]5O[C@H](C(=O)O)[C@@H](O)[C@H](O)[C@H]5O)c([N+](=O)[O-])c4)ccc3nc2-1
- pIC50 [3]: 7.95
- Ratio (Escherichia coli [1]): 15 min⁻¹
- pIC50 (COLO 205 [4]): 7.99
- Km (Escherichia coli [2]): 0.18 µM
- Vmax (Escherichia coli [2]): 2.7 µM/min
- Stability (Plasma): Stable
- pIC50 (HepG2 [5]): 7.25
- Activity [6]: > 50%
- pIC50 (HT-29 [7]): 8.00
- pIC50 [8]: 7.04
- pIC50 (HepG2 [9]): 8.18
- pIC50 (HT-29 [10]): 7.01
- pIC50 (COLO 205 [11]): 7.03
- solubility ([12]; phosphate buffer, read-out: Solubility): 2600 µM (≈ 1800 µg/mL)
- solubility [13]: 1100 µM (≈ 761 µg/mL)

SMILES: CC[C@@]1(O)C(=O)OCc2c1cc1n(c2=O)Cc2cc3cc(OC(=O)OCc4ccc(O[C@@H]5O[C@H](C(=O)OC)[C@@H](O)[C@H](O)[C@H]5O)cc4)ccc3nc2-1
- metabolised at 10 min [14]: 70%

SMILES: CC[C@@]1(O)C(=O)OCc2c1cc1n(c2=O)Cc2cc3cc(O)ccc3nc2-1 [HYDROXYCAMPTOTHECIN]
- pIC50 (HepG2 [5]): 8.27
- pIC50 [8]: 8.16
- pIC50 (HT-29 [10]): 8.06
- pIC50 (COLO 205 [11]): 8.04
- solubility ([12]; buffer): 137 µM (≈ 49.9 µg/mL)
- solubility [13]: 13.7 µM (≈ 4.99 µg/mL)

Source: ChEMBL document CHEMBL1144665, “Benzyl ether-linked glucuronide derivative of 10-hydroxycamptothecin designed for selective camptothecin-based anticancer therapy” (J Med Chem, 2008)
